Holding throughout (format): functional
For experiment [1], the system named is OVCAR-5. Kind of experiment: Growth inhibition of human OVCAR5 cells at 50 uM after 48 hrs by sulpharhodamine B assay. The following applies: OVCAR-5, 48 h, read-out: GI. The essentials:
(§1)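 This is the SRB protein-stain assay on adherent cells in RPMI-1640/MEM with 10% FCS. Each compound in DMSO (vehicle <0.2%) was applied at a single fixed concentration for 48 h. Cells were fixed with TCA and stained with SRB, and the dye was solubilised in Tris and read at 570/620 nm. Percent growth inhibition is relative to vehicle-treated controls, reported as mean ± SD of three experiments run in triplicate.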

The subject of experiment [2] is PC-3. Kind of experiment: Growth inhibition of human PC3 cells at 50 uM after 48 hrs by sulpharhodamine B assay. The conditions noted are these: PC-3, 48 h, read-out: GI. The essentials:
(§2)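 Cells grown in RPMI-1640/MEM with 10% FCS, penicillin/streptomycin, 37 °C, 5% CO2. Seeded in 96-well plates, allowed to adhere overnight, then exposed 48 h to analogs in DMSO (vehicle <0.2% in controls). TCA-fixed, stained with 0.4% SRB in 1% acetic acid, dye solubilized in 10 mM Tris base, OD 570 nm (ref 620 nm). Mean ± SD of three experiments run in triplicate.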

Experiment [3] deals with MCF7. The experiment is described as follows: Growth inhibition of human MCF7 cells at 50 uM after 48 hrs by sulpharhodamine B assay. The conditions noted are these: MCF7, 48 h, read-out: GI. The essentials: as §1
In experiment [4] the test system is THP-1. Kind of experiment: Growth inhibition of human THP1 cells at 50 uM after 48 hrs by sulpharhodamine B assay. The following applies: THP-1, 48 h, read-out: GI. In a few lines:
as §2

In experiment [5] the test system is A549. Kind of experiment: Growth inhibition of human A549 cells at 50 uM after 48 hrs by sulpharhodamine B assay. The following applies: A549, 48 h, read-out: GI. In a few lines:
as §1

In experiment [6] the test system is HeLa. The experiment is described as follows: Growth inhibition of human HeLa cells at 50 uM after 48 hrs by sulpharhodamine B assay. The following applies: read-out: GI. In a few lines: as §1
Experiment [7] has as its system IMR-32. Kind of experiment: Growth inhibition of human IMR32 cells at 50 uM after 48 hrs by sulpharhodamine B assay. The conditions noted are these: IMR-32, 48 h, read-out: GI. In a few lines: as §1

Data on ten compounds can be found in ChEMBL document CHEMBL1944511, “Bakuchiol derivatives as novel and potent cytotoxic agents: a report” (Eur J Med Chem, 2012).

For the compound `CC(C)=CCCC(C)(/C=C/c1ccc(O)cc1)/C=C/c1ccc(O)cc1`, the inhibition of growth at 50 µM in experiment [1] amounted to 33%; in experiment [2], 32%; in experiment [3] it was 31%; in experiment [4], 66%; in experiment [5] it was 33%; in experiment [6] it was 32%. Further, the inhibition of growth at 50 µM in experiment [7] was determined as 30%.
Regarding `C=C[C@@](C)(/C=C/c1ccc(O)c(N)c1)CCC=C(C)C`, the inhibition of growth at 50 µM in experiment [1] turned out to be 33%; in experiment [2] it was 28%; in experiment [3] it was 17%; in experiment [4], 48%; in experiment [5], 41%; in experiment [6] it was 48%. In addition, the inhibition of growth at 50 µM in experiment [7] worked out at 39%.
Consider `COc1ccc(/C=C/[C@@](C)(/C=C/c2ccc(O)cc2)CCC=C(C)C)cc1C=O`, for which the inhibition of growth at 50 µM was 33% in experiment [1]; 34% in experiment [2]; 36% in experiment [3]; 45% in experiment [4]; 32% in experiment [5]; 31% in experiment [6]. The inhibition of growth at 50 µM in experiment [7] was 35%.
`CC(C)=CCC[C@](C)(/C=C/c1ccc(O)cc1)/C=C/c1ccc(F)cc1`: the inhibition of growth at 50 µM in experiment [1] was determined as 29%; in experiment [2] it was 33%; in experiment [3] it was 28%; in experiment [4], 60%; in experiment [5] it was 31%; in experiment [6], 43%. The inhibition of growth at 50 µM in experiment [7] was determined as 37%.
Turning to `C=C[C@@](C)(/C=C/c1ccc(OC(=O)CCC)cc1)CCC=C(C)C`, the inhibition of growth at 50 µM worked out at 41% in experiment [1]; 38% in experiment [2]; 20% in experiment [3]; 54% in experiment [4]; 50% in experiment [5]; 36% in experiment [6]. The inhibition of growth at 50 µM in experiment [7] was 54%.
For the compound `C=C[C@@](C)(/C=C/c1ccc(OC(=O)CCCCC)cc1)CCC=C(C)C`, the inhibition of growth at 50 µM is 13% in experiment [1]; 28% in experiment [2]; 18% in experiment [3]; 54% in experiment [4]; 58% in experiment [5]; 50% in experiment [6]. The inhibition of growth at 50 µM in experiment [7] worked out at 19%.
`C=C[C@@](C)(/C=C/c1ccc(OC(=O)CCCCCCC)cc1)CCC=C(C)C`: the inhibition of growth at 50 µM in experiment [1] was 42%; in experiment [2] it was 22%; in experiment [3], 12%; in experiment [4], 62%; in experiment [5] it was 15%; in experiment [6], 53%. The inhibition of growth at 50 µM in experiment [7] was 51%.
As for `COc1ccccc1/C=C/[C@@](C)(/C=C/c1ccc(O)cc1)CCC=C(C)C`, the inhibition of growth at 50 µM in experiment [1] came to 38%; in experiment [2], 46%; in experiment [3], 42%; in experiment [4] it was 62%; in experiment [5], 10%; in experiment [6], 50%. Also, the inhibition of growth at 50 µM in experiment [7] is 68%.
For the compound `C=C[C@@](C)(/C=C/c1ccc(O)cc1)CCC1OC1(C)C` (stereo not given in full), the inhibition of growth at 50 µM in experiment [1] amounted to 12%; in experiment [2] it was 46%; in experiment [3] it was 33%; in experiment [4], 52%; in experiment [5], 44%; in experiment [6], 32%. The inhibition of growth at 50 µM in experiment [7] came to 59%.
On to `CC[C@](C)(CCCC(C)C)CCc1ccc(O)cc1`, for which the inhibition of growth at 50 µM came out at 43% in experiment [1]; 40% in experiment [2]; 46% in experiment [3]; 58% in experiment [4]; 49% in experiment [5]; 42% in experiment [6]. The inhibition of growth at 50 µM in experiment [7] came out at 53%.
